TRPC4 inh: blocks the mouse TRPC4 cation channel | 300,000 compounds, 0.39% hits | AID 2247 | B-score at 10 µM | HEK293 TRPC4beta/mu-opioid, DAMGO-evoked Fluo4 calcium flux; hits give low values | Q9QUQ5;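 active = B-score over 3 SD under the library average, no early fluorescence shift, positive overall ratio signal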
Target sequence (Q9QUQ5 whole entry, looked up): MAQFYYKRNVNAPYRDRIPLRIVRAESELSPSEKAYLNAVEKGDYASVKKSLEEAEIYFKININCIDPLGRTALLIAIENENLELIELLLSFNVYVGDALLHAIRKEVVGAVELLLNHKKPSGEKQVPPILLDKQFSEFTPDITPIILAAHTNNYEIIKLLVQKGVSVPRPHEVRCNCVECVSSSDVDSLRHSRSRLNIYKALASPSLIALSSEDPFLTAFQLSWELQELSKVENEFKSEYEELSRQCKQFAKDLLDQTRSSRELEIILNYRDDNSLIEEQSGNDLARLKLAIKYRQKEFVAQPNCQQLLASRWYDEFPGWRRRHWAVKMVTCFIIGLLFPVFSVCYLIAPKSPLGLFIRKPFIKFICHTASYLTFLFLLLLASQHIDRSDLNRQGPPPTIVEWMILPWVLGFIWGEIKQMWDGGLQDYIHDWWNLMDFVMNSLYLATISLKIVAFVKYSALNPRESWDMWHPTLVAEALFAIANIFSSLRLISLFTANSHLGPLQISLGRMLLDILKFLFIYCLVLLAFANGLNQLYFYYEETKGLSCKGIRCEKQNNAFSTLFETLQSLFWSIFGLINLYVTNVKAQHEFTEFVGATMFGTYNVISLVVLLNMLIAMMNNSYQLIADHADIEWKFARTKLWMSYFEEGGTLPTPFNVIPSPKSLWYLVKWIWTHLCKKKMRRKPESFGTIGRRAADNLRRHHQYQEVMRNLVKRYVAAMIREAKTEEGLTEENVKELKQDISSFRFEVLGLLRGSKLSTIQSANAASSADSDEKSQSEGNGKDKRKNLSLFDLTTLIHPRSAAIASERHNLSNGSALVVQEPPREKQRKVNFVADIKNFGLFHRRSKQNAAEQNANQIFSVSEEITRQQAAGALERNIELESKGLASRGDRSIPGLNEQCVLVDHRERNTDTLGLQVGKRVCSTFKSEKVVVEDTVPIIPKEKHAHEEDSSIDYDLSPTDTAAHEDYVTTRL
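Assay system: Stable TRPC4beta/mu-opioid receptor HEK293 cells | Reagent: DAMGO in two steps, submaximal then maximal | Compound dosing: Single concentration per test compound | Signal: Fluo4 Ca2+ flux fluorescence | Evaluation: Per-well B score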
TRPC6 inh: mouse TRPC6 channel inhibition. 310,000 compounds, 1.1% hits. B-score at 10 µM. AID 2553. HEK293-TRPC6, membrane potential dye, ACh-evoked depolarization; hits give low values. Q61143;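 active = B-score under library mean minus 3 SD, initial fluorescence not abnormally high, positive integrated signal ratio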;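 note: B-score derived from integrated fluorescence ratio over the kinetic read; more negative B-score means stronger inhibition of depolarization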
TRPC4 PAM: allosteric potentiators of mouse TRPC4 channel; B-score at 10 µM; HEK293 TRPC4beta/mu-opioid, DAMGO EC20, Fluo-4 Ca2+ flux; hits give high values; 310,000 compounds, 0.42% hits;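 active = B-score of calcium response area above 5 SD of library B-scores, with initial fluorescence ratio within 5 SD of library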
TRPC4 act: TRPC4 (mouse) channel activation. HEK293 TRPC4beta/mu-opioid, Fluo4 calcium fluorescence; hits give high values. B-score at 10 µM. 310,000 compounds, 0.49% hits;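 active = B-score above 5 SD of library B-scores, and initial fluorescence ratio not above library mean plus 5 SD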;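 note: positive B-score marks a calcium rise read as TRPC4 activation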
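System: HEK293 cells stably co-expressing mouse TRPC4beta and mu-opioid receptor; Schedule: Fluo4 dye loading 45 min at room temperature, 110 s recording; Detection: Fluo4 fluorescence, kinetic; Evaluation: B-scored integrated calcium fluorescence ratio; Controls: buffer (low) and maximal DAMGO (high).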
TRPC6 activator: mouse TRPC6 channel activation. 310,000 compounds, 0.13% hits. Q61143. AID 2550. B-score at 10 µM. HEK293-TRPC6 membrane potential dye fluorescence; hits give high values;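 active = B-score of the integrated fluorescence ratio above library mean plus 3 SD, and starting fluorescence ratio within library mean plus 5 SD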;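 note: higher score means more depolarization so channel activation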
Pemphigus Ab inh: blocks pemphigus antibody binding to human desmoglein-3; P32926; 310,000 compounds, 0.48% hits; binding (percent of control), % at 10 µM; DSG3-coupled beads, scFv-anti-DSG3-GFP binding, flow cytometry; hits give low values;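 active = binding more than 3 SD below its plate's average and above zero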;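 note: hits lower antibody fragment binding to DSG3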
Hits are given with their value. In the library only some 2.5% were active in any assay of this set; here they are far more common.

Results for CC(C)(C)c1csc(NC(=O)Cc2cccs2)n1 ?
TRPC4 inh: inactive; TRPC6 inh: inactive; TRPC4 PAM: 69; TRPC4 act: inactive; TRPC6 activator: inactive; Pemphigus Ab inh: inactive

Results for COc1ccc(N(C(=O)/C=C/c2ccccc2)C2=CC3CCC(C2)N3C)cc1 (configuration not stated) ?
TRPC4 inh: inactive; TRPC6 inh: inactive; TRPC4 PAM: inactive; TRPC4 act: inactive; TRPC6 activator: inactive; Pemphigus Ab inh: inactive

How did O=[N+]([O-])c1cccc(C=NNc2ccccc2)c1 do in these assays?
Pemphigus Ab inh: inactive

What do the screens show for `CCn1cc(CN2CCC(n3nccc3NC(=O)CCc3ccccc3)CC2)cn1`?
TRPC4 inh: inactive; TRPC6 inh: inactive; TRPC4 PAM: inactive; TRPC4 act: 73; TRPC6 activator: inactive; Pemphigus Ab inh: inactive

What do the screens show for `COCCNC(=O)CN(Cc1ccc(F)cc1)C(=O)CCC(=O)Nc1nccs1`?
TRPC4 inh: inactive; TRPC6 inh: inactive; TRPC4 PAM: inactive; TRPC4 act: inactive; TRPC6 activator: inactive; Pemphigus Ab inh: inactive

How did NC1=NC2(CCN(Cc3ccccc3)CC2)n2c(nc3ccccc32)N1 do in these assays?
TRPC4 inh: inactive; TRPC6 inh: inactive; TRPC4 PAM: inactive; TRPC4 act: 87; TRPC6 activator: inactive; Pemphigus Ab inh: inactive

Results for COc1ccc(-c2[nH]c(-c3ccccc3)nc2SCC(=O)Nc2nccs2)cc1 ?
Pemphigus Ab inh: inactive

How did CCOc1cc(CNCCCN2CCOCC2)cc(Br)c1OCc1ccccc1Cl do in these assays?
TRPC4 inh: -7; TRPC6 inh: inactive; TRPC4 PAM: inactive; TRPC4 act: inactive; TRPC6 activator: inactive; Pemphigus Ab inh: inactive

Results for Cc1ccc(S(=O)(=O)NCc2ccc3c(c2)cc(C)n3C)cc1 ?
TRPC4 inh: inactive; TRPC6 inh: inactive; TRPC4 PAM: inactive; TRPC4 act: inactive; TRPC6 activator: inactive; Pemphigus Ab inh: 71

How did Cc1cc(OCC(=O)OCC(=O)NCCN2C(=O)CSC2=O)ccc1Cl do in these assays?
Pemphigus Ab inh: inactive

What do the screens show for `O=C(CN1CCCN(S(=O)(=O)c2ccc(F)cc2)CC1)Nc1ccccc1Br`?
TRPC4 inh: -6; TRPC6 inh: inactive; TRPC4 PAM: inactive; TRPC4 act: inactive; TRPC6 activator: inactive; Pemphigus Ab inh: inactive

Results for C[C@@H]1CN([C@@H](C)CO)C(=O)CCCn2nncc2CO[C@@H]1CN(C)C(=O)c1ccncc1 ?
Pemphigus Ab inh: inactive

Results for COc1ccc(C(=O)NC(=S)N2CC(C)OC(C)C2)cc1OC (configuration not stated) ?
TRPC4 inh: inactive; TRPC6 inh: inactive; TRPC4 PAM: inactive; TRPC4 act: inactive; TRPC6 activator: inactive; Pemphigus Ab inh: inactive

Results for COc1ccc(C2CC(c3ccccc3)Nc3nc(NC(=O)c4cccs4)nn32)cc1 (configuration not stated) ?
TRPC4 inh: -6; TRPC6 inh: inactive; TRPC4 PAM: inactive; TRPC4 act: inactive; TRPC6 activator: inactive; Pemphigus Ab inh: inactive

How did COCCn1c(=NC(=O)CCS(=O)(=O)c2ccccc2)sc2cc(C(=O)OC)ccc21 do in these assays?
TRPC4 inh: inactive; TRPC6 inh: inactive; TRPC4 PAM: inactive; TRPC4 act: inactive; TRPC6 activator: inactive; Pemphigus Ab inh: -9.8

Results for CC(=O)c1sc(-c2ccccc2)cc1NS(=O)(=O)c1ccccc1 ?
TRPC4 inh: inactive; TRPC6 inh: inactive; TRPC4 PAM: inactive; TRPC4 act: inactive; TRPC6 activator: inactive; Pemphigus Ab inh: 75

Results for CCOc1c(Cl)cc(CNCC(O)c2ccccc2)cc1OC (configuration not stated) ?
TRPC4 inh: -6; TRPC6 inh: inactive; TRPC4 PAM: inactive; TRPC4 act: inactive; TRPC6 activator: inactive; Pemphigus Ab inh: inactive

Results for Cc1cc(OCC(=O)OCC(=O)Nc2ccc(Cl)cn2)ccc1Cl ?
Pemphigus Ab inh: inactive

How did COc1ccc(-c2cc(C(=O)NCc3ccco3)c3ccccc3n2)cc1OC do in these assays?
TRPC4 inh: inactive; TRPC6 inh: inactive; TRPC4 PAM: inactive; TRPC4 act: inactive; TRPC6 activator: inactive; Pemphigus Ab inh: inactive

How did Cc1c(Cl)cccc1NC(=O)CCN1C(=O)C2CC=CCC2C1=O (configuration not stated) do in these assays?
TRPC4 inh: inactive; TRPC6 inh: inactive; TRPC4 PAM: inactive; TRPC4 act: inactive; TRPC6 activator: inactive

What do the screens show for `CN1CCN(NC(=O)c2ccc(Br)c(S(=O)(=O)N3CCOCC3)c2)CC1`?
TRPC4 inh: inactive; TRPC6 inh: inactive; TRPC4 PAM: inactive; TRPC4 act: inactive; TRPC6 activator: inactive; Pemphigus Ab inh: inactive

What do the screens show for `C/C(=N\NC(=O)Cc1ccccc1)c1cccs1`?
TRPC4 inh: inactive; TRPC6 inh: inactive; TRPC4 PAM: inactive; TRPC4 act: inactive; TRPC6 activator: inactive; Pemphigus Ab inh: 78

How did CCC1(c2ccc(F)cc2)NC(=O)N(CC(=O)c2cc(C)n(C3CC3)c2C)C1=O (configuration not stated) do in these assays?
TRPC4 inh: inactive; TRPC6 inh: inactive; TRPC4 PAM: 16; TRPC4 act: 54; TRPC6 activator: inactive; Pemphigus Ab inh: inactive

What do the screens show for `COc1cc(/C=N/Nc2ccc(S(N)(=O)=O)cc2[N+](=O)[O-])cc(OC)c1O`?
TRPC4 inh: inactive; TRPC6 inh: inactive; TRPC4 PAM: inactive; TRPC4 act: inactive; TRPC6 activator: inactive; Pemphigus Ab inh: 82.8

Results for Nc1nc(N)nc(-c2ccccc2-c2nc(N)nc(N)n2)n1 ?
TRPC4 inh: inactive; TRPC6 inh: inactive; TRPC4 PAM: inactive; TRPC4 act: inactive; TRPC6 activator: inactive; Pemphigus Ab inh: 74.0

What do the screens show for `Cc1ccc(CNC(=O)C2CCCN(Cc3cnn(-c4ccccc4)c3-n3cccc3)C2)cc1` (configuration not stated)?
TRPC4 inh: inactive; TRPC6 inh: inactive; TRPC4 PAM: inactive; TRPC4 act: 95; TRPC6 activator: inactive; Pemphigus Ab inh: inactive

What do the screens show for `CCn1c(CC(=O)Nc2ccccc2F)nnc1SCC(=O)NC1CCCCC1`?
TRPC4 inh: inactive; TRPC6 inh: inactive; TRPC4 PAM: inactive; TRPC4 act: inactive; TRPC6 activator: inactive; Pemphigus Ab inh: inactive

What do the screens show for `CC(=O)c1ccc(N2Cc3ccccc3/C2=N\C(=O)Nc2ccc(Cl)cc2)cc1`?
TRPC4 inh: inactive; TRPC6 inh: inactive; TRPC4 PAM: inactive; TRPC4 act: inactive; TRPC6 activator: inactive; Pemphigus Ab inh: inactive
